Compound activity: PubChem BioAssay, Johns Hopkins Ion Channel Center
TRPC4 block – TRPC4 (mouse) channel inhibition; HEK293 TRPC4beta/mu-opioid, DAMGO-evoked Fluo4 calcium flux; active compounds read low; Q9QUQ5; B-score at 10 µM; 300,000 compounds, 0.39% hits;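 active = B-score over 3 SD under the library average, no early fluorescence shift, positive overall ratio signal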
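Assay system – HEK293 line stably carrying TRPC4beta and mu-opioid receptor · Doses – single dose · Detection – Fluo4 calcium-dye fluorescence, kinetic read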
TRPC4 act – activators of mouse TRPC4 channel | HEK293 TRPC4beta/mu-opioid, Fluo4 calcium fluorescence; active compounds read high | Q9QUQ5 | AID 2237 | 310,000 compounds, 0.49% hits | B-score at 10 µM;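 active = B-score above 5 SD of library B-scores, and initial fluorescence ratio not above library mean plus 5 SD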;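 also: positive B-score marks a calcium rise read as TRPC4 activation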
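Assay system: HEK293 stable line with TRPC4beta plus mu-opioid receptor. Times: dye 45 min RT, read 110 s. Measured by: kinetic Fluo4 calcium fluorescence. Measure: B score of integrated ratio. Controls: assay buffer as low control, maximal DAMGO as high control.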
TRPC4 PAM – allosterically enhances the mouse TRPC4 cation channel; B-score at 10 µM; Q9QUQ5; HEK293 TRPC4beta/mu-opioid, DAMGO EC20, Fluo-4 Ca2+ flux; active compounds read high; 310,000 compounds, 0.42% hits;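 active = B-score of calcium response area above 5 SD of library B-scores, with initial fluorescence ratio within 5 SD of library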;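 also: B-score of integrated fluorescence ratio over time as area under calcium response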
Kir21 block – blocks the mouse Kir2.1 inward-rectifier potassium channel; 310,000 compounds, 0.85% hits; HEK293-Kir2.1, FluxOR thallium flux fluorescence; active compounds read low; AID 1672; B-score at 10 µM;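 active = fluorescence ratio B-score at or below minus 3 SD of library scores, with starting-brightness B-score within 2 SD, cut at about -4.2 in these data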;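 also: channel flux triggered by added potassium and thallium sulfate stimulus; B-score of peak minus minimum fluorescence over baseline after thallium stimulus; more negative B-score means stronger Kir2.1 block with less thallium influx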
Target sequence (P35561 whole entry, looked up): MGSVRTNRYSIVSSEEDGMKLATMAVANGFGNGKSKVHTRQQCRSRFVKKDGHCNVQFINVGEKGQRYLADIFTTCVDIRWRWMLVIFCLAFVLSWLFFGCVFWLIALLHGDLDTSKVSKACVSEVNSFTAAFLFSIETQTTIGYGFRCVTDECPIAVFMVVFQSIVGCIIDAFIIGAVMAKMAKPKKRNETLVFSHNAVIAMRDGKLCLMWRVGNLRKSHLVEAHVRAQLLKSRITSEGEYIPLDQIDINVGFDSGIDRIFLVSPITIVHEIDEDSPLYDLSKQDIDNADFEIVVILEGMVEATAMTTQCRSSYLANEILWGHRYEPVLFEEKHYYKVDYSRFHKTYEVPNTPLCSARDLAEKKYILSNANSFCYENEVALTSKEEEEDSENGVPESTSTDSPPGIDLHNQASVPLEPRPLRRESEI
TRPC6 inh – inhibitors of mouse TRPC6 channel; B-score at 10 µM; 310,000 compounds, 1.1% hits; HEK293-TRPC6, membrane potential dye, ACh-evoked depolarization; active compounds read low;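 active = B-score under library mean minus 3 SD, initial fluorescence not abnormally high, positive integrated signal ratio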;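 also: B-score derived from integrated fluorescence ratio over the kinetic read; more negative B-score means stronger inhibition of depolarization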
TRPC6 activator – activators of mouse TRPC6 channel | 310,000 compounds, 0.13% hits | HEK293-TRPC6 membrane potential dye fluorescence; active compounds read high | Q61143 | AID 2550 | B-score at 10 µM;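 active = B-score of the integrated fluorescence ratio above library mean plus 3 SD, and starting fluorescence ratio within library mean plus 5 SD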;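 also: higher score means more depolarization so channel activation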
* = called active by the depositor; i = inactive. Compounds with a hit are over-represented: about 2.9% of the library has one in this group of screens.

SMILES | TRPC4 block | TRPC4 act | TRPC4 PAM | Kir21 block | TRPC6 inh | TRPC6 activator
CCc1cc(OCCOCCN(C)C)ccc1Cl | i | i | 15* | 0.7 | i | i
Cc1ccc([N+](=O)[O-])c(C(=O)N/N=C/c2cccs2)c1 | i | i | i | 0.33 | i | i
CN(C)C(=O)CSc1nc2ccc(C(=O)c3ccccc3)cc2[nH]1 | i | i | i | 0.31 | i | i
Clc1cccc(Cl)c1COc1ccccn1 | i | i | i | -1.2 | i | i
CCOC(=O)CSc1nc(N)c(C(=O)Nc2ccc(N(C)C)cc2)s1 | i | i | i | 0.07 | i | i
Cc1ccc(-c2nc3ccsc3c(=O)[nH]2)cc1 | i | i | i | -0.7 | i | i
O=S(=O)(c1ccc(F)c(F)c1)N1CCCc2ccccc21 | i | i | i | -5.4* | i | i
COc1ccc(/C=C/C(=O)NC(=S)NNC(=O)Cc2cccs2)cc1OC | i | i | i | 0.22 | i | i
O=C(NCc1ccccn1)c1nnc(Cc2ccc(Cl)cc2)o1 | i | i | i | -3.1 | i | i
c1coc(CN=C2NC(=NCc3ccco3)c3ccccc32)c1 | -7* | i | i | -6.2* | i | i
Cc1ccc(NC(=O)C2(c3ccccc3)CCOCC2)c([N+](=O)[O-])c1 | i | i | i | 0.23 | i | i
Cc1ccc(C)c(CN2CCC(CNC(=O)CCc3nnc4ccc(N5CCCCC5)nn34)CC2)c1 | i | 126* | i | -0.03 | i | i
COc1ccc(C(=O)Nc2cnn(Cc3c(F)cccc3Cl)c2)cc1OC | i | i | i | 0.41 | i | i
NC(=O)C(c1cccc(Cl)c1)c1ncc(C(F)(F)F)cc1Cl (configuration not stated) | i | i | 15* | 0 | i | i
CCOC(=O)c1cnc(COc2ccc(OC)cc2)[nH]c1=O | i | i | i | -0.28 | i | i
COc1cc(/C=N/NC(=O)CN2CCCCC2)ccc1OCc1ccc(Br)cc1 | i | i | i | -6.6* | i | i
Cc1cc(-c2ccc(C(C)C)c(S(=O)(=O)NCCN3CCC(C)CC3)c2)on1 | i | i | i | -1.8 | i | i
Cc1ccc2[nH]c(C)c(CCN(Cc3cccnc3)C(=S)NC(C)(C)C)c2c1 | i | i | 16* | -1.4 | i | i
CCN1/C(=C/c2ccc3ccccc3[n+]2CC)C=Cc2ccccc21 | i | i | i | -13* | i | i
O=C1Cc2ccccc2Sc2cc(OCCCN3CCCCC3)ccc21 | i | i | i | -8.7* | i | i
CC1CCN(CCCOc2ccc(OCc3ccccc3)cc2)CC1 | -6* | i | i | -7.2* | i | i
CCCCC(=O)N(c1ccc(C(=O)O)cc1)c1nc(-c2ccc(Cl)cc2)c(CC)s1 | -6* | i | i | -1.1 | i | i
COc1ccc(OCCNC2CCCC2)cc1 | i | i | i | 1.1 | i | i
Cc1ccc(-n2c(C)cc(C)c(C#N)c2=O)cc1Cl | -6* | 45* | i | 0.48 | i | i
CC(C)Cn1cnc2c(c(-c3ccccc3)c(-c3ccccc3)n2Cc2ccco2)c1=N | i | i | i | -9.7* | -5* | i
SMILES | TRPC4 block | TRPC4 act | TRPC4 PAM | Kir21 block | TRPC6 inh | TRPC6 activator
O=C(COc1ccc(F)cc1Br)N1CCN(S(=O)(=O)/C=C/c2ccccc2)CC1 | i | i | 12* | 1.1 | i | i
Cc1ccc(C)c(OCCC(=O)NCCc2ccc(Cl)cc2)c1 | i | i | i | -0.52 | i | i
OCCNc1ncnc2c1c(-c1ccccc1)c(-c1ccccc1)n2Cc1ccco1 | i | i | i | 0.61 | i | i
O=C(COC(=O)Cc1cccs1)Nc1ccc(OC(F)(F)F)cc1 | i | i | i | -1.8 | i | i
Cc1cc2nc(CSc3ccc(Cl)cc3)cc(=O)n2[nH]1 | i | i | i | 0.13 | i | i
OCc1nc2ccccc2n1CCOc1ccccc1 | -6* | i | i | 0.52 | i | i
CCN(CC)CC(=O)N1c2ccccc2CCc2ccc(NC(=O)c3cc(OC)c(OC)c(OC)c3)cc21 | i | i | i | 1.1 | i | i
COc1ccc(S(=O)(=O)N2CCCCC2)cc1NC(=O)C1CSC2(C)CCC(=O)N12 (configuration not stated) | i | i | i | 0.45 | i | i
Cc1ccc(/C=C2\SC(=S)N(CCCC(=O)Nc3ccccc3C(=O)O)C2=O)cc1 | i | i | i | -0.08 | i | i
CCOc1ccc(N2CC(C(=O)Nc3ccc(S(=O)(=O)NCC4CCCO4)cc3)CC2=O)cc1 (configuration not stated) | i | i | i | 0.35 | i | i
Clc1ccccc1CSc1nncn1NC/C=C/c1ccccc1 | i | i | i | -6.6* | i | i
CN1C(=O)/C(=C/c2cccc(Cl)c2)Sc2ccc(C(=O)N3CCCC3)cc21 | i | i | i | -0.99 | i | i
COc1ccc(Nc2cc(C)c3ccc(O)cc3n2)cc1 | i | i | i | -4.7* | i | i
C(=N\n1cnnc1)/c1ccccn1 | i | i | i | -1 | i | i
NS(=O)(=O)c1ccc(CNC(=O)/C=C/c2c(F)cccc2Cl)cc1 | i | i | i | 0.01 | i | i
Cc1ccn2c(-c3csc(NCc4ccco4)n3)c(C)nc2c1 | -6* | i | i | 0.63 | i | i
CC1CN(C(=O)C(C)Sc2nc3ccccc3s2)CC(C)O1 (configuration not stated) | i | i | i | 0.07 | i | i
CC1(C)NC(=O)N(CCOCCOc2ccc3ccccc3c2Br)C1=O | i | i | 13* | -2.3 | i | i
CC1(C)C(=O)OC(C(=O)c2ccc(C(C)(C)C)cc2)C(C)(C)C1=O (configuration not stated) | i | i | 13* | 0.16 | i | i
Cc1cccc(C(=O)NC(=S)NNC(=O)c2cccs2)c1 | i | 236* | i | 0.03 | i | i
